Calls of active or inactive are those of the source. The calls are words filed in the database; no cut-off is given here.
Experiments:
[1] = biological target: Sphingosine 1-phosphate receptor 2 (Homo sapiens, UniProt O95136); assay: Displacement of [33P]sphingosine 1 phosphate from human S1P2 receptor expressed in CHO cells; type: cell-based
[2] = biological target: T1, Sphingosine 1-phosphate receptor 1 (Homo sapiens, UniProt P21453); assay: Displacement of [33P]sphingosine 1 phosphate from human S1P1 receptor expressed in CHO cells; type: cell-based
T1 sequence (P21453 whole entry): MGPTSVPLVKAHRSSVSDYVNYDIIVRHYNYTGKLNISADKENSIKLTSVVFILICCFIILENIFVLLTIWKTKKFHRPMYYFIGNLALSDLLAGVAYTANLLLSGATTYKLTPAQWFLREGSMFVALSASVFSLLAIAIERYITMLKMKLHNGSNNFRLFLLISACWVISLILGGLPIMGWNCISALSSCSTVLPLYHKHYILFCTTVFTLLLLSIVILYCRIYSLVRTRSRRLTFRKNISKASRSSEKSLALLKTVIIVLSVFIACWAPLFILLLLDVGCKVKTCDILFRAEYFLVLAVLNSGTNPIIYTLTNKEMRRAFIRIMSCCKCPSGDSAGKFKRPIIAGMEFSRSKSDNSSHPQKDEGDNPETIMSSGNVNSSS

[3] = biological target: T2, Sphingosine 1-phosphate receptor 4 (Homo sapiens, UniProt O95977); assay: Displacement of [33P]sphingosine 1 phosphate from human S1P4 receptor expressed in CHO cells; type: cell-based
T2 sequence (O95977 whole entry): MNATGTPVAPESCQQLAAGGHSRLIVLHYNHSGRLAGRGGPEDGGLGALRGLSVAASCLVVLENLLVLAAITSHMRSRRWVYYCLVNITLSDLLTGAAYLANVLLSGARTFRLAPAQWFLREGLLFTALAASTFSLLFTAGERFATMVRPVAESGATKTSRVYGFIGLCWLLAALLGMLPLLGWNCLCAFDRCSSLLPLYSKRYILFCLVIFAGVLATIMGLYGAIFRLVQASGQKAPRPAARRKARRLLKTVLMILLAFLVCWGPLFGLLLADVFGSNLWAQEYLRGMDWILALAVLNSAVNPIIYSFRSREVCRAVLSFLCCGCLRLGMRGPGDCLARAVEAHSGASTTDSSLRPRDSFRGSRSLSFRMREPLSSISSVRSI
How it was run: (§1)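 Competition binding with [33P]-labeled S1P on membranes of CHO cells stably expressing each human S1P receptor. Values are the mean of n = 3 determinations.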

[4] = biological target: T1, Sphingosine 1-phosphate receptor 1; assay: Activity at human S1P1 receptor expressed in CHO cells by [35S]GTPgammaS binding assay; type: functional, cell-based
How it was run: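 Agonism measured as ligand-induced [35S]-GTPγS binding to membranes of CHO cells stably expressing the human S1P receptor.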

[5] = biological target: Sphingosine 1-phosphate receptor 3 (Homo sapiens, UniProt Q99500); assay: Displacement of [33P]sphingosine 1 phosphate from human S1P3 receptor expressed in CHO cells; type: cell-based
Chain of Sphingosine 1-phosphate receptor 3 (Q99500 whole entry): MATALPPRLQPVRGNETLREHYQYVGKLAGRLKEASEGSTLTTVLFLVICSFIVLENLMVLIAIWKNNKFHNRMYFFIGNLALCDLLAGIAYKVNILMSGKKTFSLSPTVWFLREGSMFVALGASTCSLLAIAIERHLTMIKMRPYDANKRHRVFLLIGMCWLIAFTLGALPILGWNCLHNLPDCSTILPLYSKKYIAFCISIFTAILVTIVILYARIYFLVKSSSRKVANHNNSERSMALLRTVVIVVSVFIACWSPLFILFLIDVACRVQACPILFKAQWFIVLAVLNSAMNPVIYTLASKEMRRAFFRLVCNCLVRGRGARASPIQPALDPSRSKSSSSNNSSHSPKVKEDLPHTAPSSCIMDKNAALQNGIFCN

[6] = biological target: Sphingosine 1-phosphate receptor 5 (Homo sapiens, UniProt Q9H228); assay: Displacement of [33P]sphingosine 1 phosphate from human S1P5 receptor expressed in CHO cells; type: cell-based; how it was run: as §1
Chain of Sphingosine 1-phosphate receptor 5 (Q9H228 whole entry): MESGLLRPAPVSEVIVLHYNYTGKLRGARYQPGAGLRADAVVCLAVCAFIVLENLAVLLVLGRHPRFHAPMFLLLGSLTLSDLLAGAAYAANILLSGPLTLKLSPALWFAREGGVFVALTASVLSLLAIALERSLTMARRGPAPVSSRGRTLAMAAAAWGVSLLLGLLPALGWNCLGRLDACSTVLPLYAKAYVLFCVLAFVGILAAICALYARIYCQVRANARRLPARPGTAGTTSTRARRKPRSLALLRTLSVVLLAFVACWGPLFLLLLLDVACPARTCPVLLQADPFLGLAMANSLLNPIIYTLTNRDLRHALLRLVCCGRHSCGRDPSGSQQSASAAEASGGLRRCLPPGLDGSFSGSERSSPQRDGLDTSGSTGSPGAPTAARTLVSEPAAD

Mus musculus = assay: Decrease in peripheral blood lymphocytes in po dosed mouse after 3 hrs; type: functional
How it was run: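 Compound given orally to mice. Peripheral blood lymphocyte counts taken 3 h after dosing, expressed as average percent decrease in n = 3 animals versus controls (n = 3). ED50 from dose-titration.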

[7] = Oral bioavailability in rat; type: ADME, organism-based; settings: in vivo
[8] = Half life in rat; type: ADME, organism-based; settings: in vivo
[9] = Cmax in rat at 2 mg/kg, po and 1 mg/kg, iv; type: ADME, organism-based; settings: in vivo
How it was run: (§2)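 Rat PK at 2.0 mpk po and 1.0 mpk iv. Plasma compound levels measured.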

[10] = Half life in rat at 2 mg/kg, po and 1 mg/kg, iv; type: ADME, organism-based; settings: in vivo; how it was run: as §2
[11] = Bioavailability in rat at 2 mg/kg, po and 1 mg/kg, iv; type: ADME, organism-based; settings: in vivo; how it was run: as §2
[12] = Volume of distribution at steady state in rat at 2 mg/kg, po and 1 mg/kg, iv; type: ADME, organism-based; settings: in vivo, read-out: Vdss
[13] = Plasma clearance in rat at 2 mg/kg, po and 1 mg/kg, iv; type: ADME, organism-based; how it was run: as §2
Rhesus monkey = assay: Maximal decrease in peripheral blood lymphocyte in rhesus monkey at 1 mg/kg, po after 24 hrs; type: functional, organism-based; parameters: dose 1 mg/kg; settings: Macaca mulatta
How it was run: (§3)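 Complete blood counts run alongside plasma concentrations after a single 1.0 mpk oral dose in beagle dog or rhesus monkey. Lymphocyte counts followed over time, with PBL lowering assessed at 24 h postdose.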

[14] = Half life in Beagle dog at 1 mg/kg, po and 0.5 mg/kg, iv; settings: in vivo
[15] = Volume of distribution at steady state in Beagle dog at 1 mg/kg, po and 0.5 mg/kg, iv; type: ADME, organism-based, Canis lupus familiaris; settings: in vivo, read-out: Vdss
[16] = Volume of distribution at steady state in rhesus monkey at 1 mg/kg, po and 0.5 mg/kg, iv; type: ADME, organism-based, Macaca mulatta; settings: in vivo, read-out: Vdss
Canis familiaris [17] = assay: Maximal decrease in peripheral blood lymphocyte in Beagle dog at 1 mg/kg, po after 24 hrs; type: functional, organism-based; parameters: dose 1 mg/kg; settings: Canis lupus familiaris; how it was run: as §3
[18] = Half life in rhesus monkey at 1 mg/kg, po and 0.5 mg/kg, iv; settings: in vivo
[19] = Bioavailability in rhesus monkey at 1 mg/kg, po and 0.5 mg/kg, iv; type: ADME, organism-based, Macaca mulatta; settings: in vivo
How it was run: (§4)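 Single-dose PK at 1.0 mpk po and 0.5 mpk iv. Plasma compound levels measured.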

Canis familiaris [20] = assay: Plasma clearance in Beagle dog at 1 mg/kg, po and 0.5 mg/kg, iv; type: ADME, organism-based, Canis lupus familiaris; settings: in vivo; how it was run: as §4
[21] = Cmax in rhesus monkey at 1 mg/kg, po and 0.5 mg/kg, iv; type: ADME, organism-based, Macaca mulatta; settings: in vivo; how it was run: as §4
[22] = Plasma clearance in rhesus monkey at 1 mg/kg, po and 0.5 mg/kg, iv; type: ADME, organism-based, Macaca mulatta; how it was run: as §4
Canis familiaris [23] = assay: Cmax in Beagle dog at 1 mg/kg, po and 0.5 mg/kg, iv; type: ADME, organism-based, Canis lupus familiaris; settings: in vivo; how it was run: as §4
[24] = Bioavailability in Beagle dog at 1 mg/kg, po and 0.5 mg/kg, iv; type: ADME, organism-based, Canis lupus familiaris; settings: in vivo; how it was run: as §4

Chain of Sphingosine 1-phosphate receptor 2 (O95136 whole entry): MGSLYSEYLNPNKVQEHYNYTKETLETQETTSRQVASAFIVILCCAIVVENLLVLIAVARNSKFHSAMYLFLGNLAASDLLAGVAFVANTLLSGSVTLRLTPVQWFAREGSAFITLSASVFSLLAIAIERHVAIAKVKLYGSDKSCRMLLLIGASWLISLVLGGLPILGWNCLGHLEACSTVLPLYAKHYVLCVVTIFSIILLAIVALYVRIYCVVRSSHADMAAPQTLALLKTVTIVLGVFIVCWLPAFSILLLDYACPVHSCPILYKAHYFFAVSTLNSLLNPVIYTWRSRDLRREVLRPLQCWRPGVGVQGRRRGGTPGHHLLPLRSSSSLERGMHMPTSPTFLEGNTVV

Structure (SMILES) | IC50 [1] [nM] | IC50 [2] | IC50 [3] | EC50 [4] | IC50 [5] | IC50 [6] | further results
COc1cc(CN2CC(C(=O)O)C2)ccc1OCc1cc(-c2ccccc2)c(C(F)(F)F)s1 | > 10000 | 33 nM (antagonist) | 2800 nM (antagonist) | 47 nM (agonist) | > 10000 nM | 77 nM (antagonist) | –
CCCCCCCCCc1ccc(CN2CC(C(=O)O)C2)cc1 | > 10000 | 18 nM (antagonist) | 5400 nM (antagonist) | – | 4900 nM (antagonist) | 11 nM (antagonist) | ED50 (Mus musculus): 5.2 mg/kg; bioavailability [7]: > 70%; half-life [8]: 1.4 h
Cc1cc(CN2CC(C(=O)O)C2)cc(C)c1OCc1cc(-c2ccccc2)c(C(F)(F)F)s1 | > 10000 | 4 nM (antagonist) | 120 nM (antagonist) | 1.3 nM (agonist) | 10000 nM | 12 nM (antagonist) | –
O=C(O)C1CN(Cc2ccc(OCc3cc(-c4ccccc4)c(C(F)(F)F)s3)c(Cl)c2)C1 | > 10000 | 3.2 nM (antagonist) | 1300 nM (antagonist) | 1.4 nM (agonist) | 2000 nM (antagonist) | 18 nM (antagonist) | Cmax [9]: 500 nM; half-life [10]: 7 h; bioavailability [11]: 62%; Vd [12]: 3.8 L/kg; ED50 (Mus musculus): 0.54 mg/kg; clearance [13]: 8.2 mL/min/kg
CCCCCCCCCc1ccc(CN2CCC(P(=O)(O)O)C2)cc1 (stereo not drawn) | > 10000 | 6.9 nM (antagonist) | 45 nM (antagonist) | – | 220 nM (antagonist) | 6.3 nM (antagonist) | –
O=C(O)C1CN(Cc2ccc(OCc3cc(-c4ccccc4)c(C(F)(F)F)s3)c(C(F)(F)F)c2)C1 | > 10000 | 7.7 nM (antagonist) | 340 nM (antagonist) | 5.9 nM (agonist) | > 10000 nM | 21 nM (antagonist) | –
O=C(O)C1CCN(Cc2ccc(OCc3cc(-c4ccccc4)c(C(F)(F)F)s3)cc2)C1 (stereo not drawn) | > 10000 | 4.3 nM (antagonist) | 790 nM (antagonist) | 2.4 nM (agonist) | 1000 nM (antagonist) | 120 nM (antagonist) | –
CCCCCCCCc1ccc(CCC(N)(CO)CO)cc1 [FINGOLIMOD] | > 10000 | – | > 10000 nM | – | > 10000 nM | 2100 nM (antagonist) | ED50 (Mus musculus): 0.15 mg/kg
CCc1cc(CN2CC(C(=O)O)C2)ccc1OCc1cc(-c2ccccc2)c(C(F)(F)F)s1 | > 10000 | 3.5 nM (antagonist) | > 10000 nM | 1.4 nM (agonist) | 4300 nM (antagonist) | 10 nM (antagonist) | –
Cc1cc(CN2CC(C(=O)O)C2)ccc1OCc1cc(-c2ccccc2)c(C(F)(F)F)s1 | > 10000 | 1.8 nM (antagonist) | 1500 nM (antagonist) | 0.8 nM (agonist) | 7500 nM (antagonist) | 13 nM (antagonist) | Activity (Rhesus monkey): Active; Cmax [9]: 500 nM; half-life [14]: 22.3 h; half-life [10]: 8.9 h; bioavailability [11]: 88%; Vd [15]: 0.9 L/kg; Vd [12]: 5.7 L/kg; Vd [16]: 1.2 L/kg; ED50 (Mus musculus): 0.18 mg/kg; Activity (Canis familiaris [17]): Active; half-life [18]: 12.6 h; bioavailability [19]: 96%; clearance (Canis familiaris [20]): 0.5 mL/min/kg; Cmax [21]: 1800 nM; clearance [22]: 1.3 mL/min/kg; Cmax (Canis familiaris [23]): 3200 nM; bioavailability [24]: 100%; clearance [13]: 8.2 mL/min/kg
CCCCCCCCCCCCC/C=C/[C@@H](O)[C@@H](N)COP(=O)(O)O | – | 0.67 nM (antagonist) | 34 nM (antagonist) | – | 0.26 nM (antagonist) | – | –
O=C(O)C1CN(Cc2ccc(OCc3cc(-c4ccccc4)c(C(F)(F)F)s3)c(F)c2)C1 | > 10000 | 2.7 nM (antagonist) | 2700 nM (antagonist) | 1.3 nM (agonist) | 2100 nM (antagonist) | 41 nM (antagonist) | –
O=C(O)C1CN(Cc2cc(Cl)c(OCc3cc(-c4ccccc4)c(C(F)(F)F)s3)c(Cl)c2)C1 | > 10000 | 7.5 nM (antagonist) | 640 nM (antagonist) | 2.7 nM (agonist) | > 10000 nM | 33 nM (antagonist) | –
O=C(O)C1CN(Cc2ccc(OCc3cc(-c4ccccc4)c(C(F)(F)F)s3)c(Br)c2)C1 | > 10000 | 13 nM (antagonist) | 2400 nM (antagonist) | 3.3 nM (agonist) | > 10000 nM | 53 nM (antagonist) | –
FC(F)(F)c1sc(-c2nc(-c3ccc(Cl)cc3Cl)no2)cc1-c1ccccc1 | > 10000 | 78 nM (antagonist) | > 10000 nM | – | > 10000 nM | > 10000 nM | –
FC(F)(F)c1cccc(-c2noc(-c3cc(-c4ccccc4)c(C(F)(F)F)s3)n2)c1 | > 10000 | – | > 10000 nM | – | > 10000 nM | 4600 nM (antagonist) | –
FC(F)(F)c1sc(-c2nc(-c3ccccc3)no2)cc1-c1ccccc1 | > 10000 | 25 nM (antagonist) | > 10000 nM | – | > 10000 nM | > 10000 nM | –
CCCCCCCCOc1c(Br)cc(CNCCCP(=O)(O)O)cc1OC | – | – | 80 nM (antagonist) | – | – | – | –
CCCCCCCCCc1ccc(CN2CCC(C(=O)O)C2)cc1 (stereo not drawn) | > 10000 | 20 nM (antagonist) | 2500 nM (antagonist) | – | 2100 nM (antagonist) | 29 nM (antagonist) | ED50 (Mus musculus): 23 mg/kg; bioavailability [7]: > 70%; half-life [8]: 0.9 h

— ChEMBL document CHEMBL1149292, “A rational utilization of high-throughput screening affords selective, orally bioavailable 1-benzyl-3-carboxyazetidine sphingosine-1-phosphate-1 receptor agonists” (J Med Chem, 2004)
